Legend:
[1] = target: Centromere-associated protein E (Homo sapiens, UniProt Q02224, I182L); experiment: Binding affinity to human CENP-E I182L mutant assessed as inhibition constant
[2] = target: Centromere-associated protein E (Homo sapiens, UniProt Q02224, I182L/K184T); experiment: Binding affinity to human CENP-E I182L/K184T mutant assessed as inhibition constant
[3] = Binding affinity to human CENP-E T183A/K184T mutant assessed as inhibition constant
CWR22R = experiment: Anticancer activity against human 22Rv1 cells assessed as cell growth inhibition measured after 72 hrs by DAPI staining based analysis; assay type: functional
Method in brief: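 Cells were seeded and, after 24 h, DNA content was read as T0. Cells were then exposed to varying drug concentrations for a further 72 h (T72). Fixed cells were DAPI-stained and DNA content measured by automated imaging. T72 values were normalized to T0. GI50 is the concentration giving 50% growth inhibition between T0 and Ymax, obtained by curve fitting.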

CAL-27 = experiment: Anticancer activity against human CAL-27 cells assessed as cell growth inhibition measured after 72 hrs by DAPI staining based analysis; assay type: functional
Method in brief: (§1)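 Cells were seeded, and DNA content at 24 h after seeding (T0) was read by imaging of fixed, DAPI-stained cells. Cells were then exposed to a range of drug concentrations for a further 72 h (T72) and DNA content was read again. T72 values were normalized to T0, and GI50 was taken from curve fits as the concentration giving 50% growth inhibition relative to T0 and Ymax.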

CAL-62 = experiment: Anticancer activity against human CAL-62 cells assessed as cell growth inhibition measured after 72 hrs by DAPI staining based analysis; assay type: functional; method in brief: as §1
GCT = experiment: Anticancer activity against human GCT cells assessed as cell growth inhibition measured after 72 hrs by DAPI staining based analysis; assay type: functional
Method in brief: (§2)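 Cells seeded, DAPI-stained DNA content of fixed cells read by imaging 24 h after seeding (T0), and again after a further 72 h exposure to a range of drug concentrations (T72). T72 values were normalized to T0. Curve fits gave the concentration producing 50% growth inhibition relative to T0 and Ymax (GI50).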

HCC1954 = experiment: Anticancer activity against human HCC1954 cells assessed as cell growth inhibition measured after 72 hrs by DAPI staining based analysis; assay type: functional; method in brief: as §2
HeLa = experiment: Anticancer activity against human HeLa cells assessed as cell growth inhibition measured after 72 hrs by DAPI staining based analysis; assay type: functional
HT-1376 = experiment: Anticancer activity against human HT-1376 cells assessed as cell growth inhibition measured after 72 hrs by DAPI staining based analysis; assay type: functional
LNCaP = experiment: Anticancer activity against human LNCaP cells assessed as cell growth inhibition measured after 72 hrs by DAPI staining based analysis; assay type: functional
MV4-11 = experiment: Anticancer activity against human MV4-11 cells assessed as cell growth inhibition measured after 72 hrs by DAPI staining based analysis; assay type: functional
NCI-H2052 = experiment: Anticancer activity against human NCI-H2052 cells assessed as cell growth inhibition measured after 72 hrs by DAPI staining based analysis; assay type: functional
NCI-H292 = experiment: Anticancer activity against human NCI-H292 cells assessed as cell growth inhibition measured after 72 hrs by DAPI staining based analysis; assay type: functional
NCI-H596 = experiment: Anticancer activity against human NCI-H596 cells assessed as cell growth inhibition measured after 72 hrs by DAPI staining based analysis; assay type: functional
NCI-H82 = experiment: Anticancer activity against human NCI-H82 cells assessed as cell growth inhibition measured after 72 hrs by DAPI staining based analysis; assay type: functional
RL = experiment: Anticancer activity against human RL cells assessed as cell growth inhibition measured after 72 hrs by DAPI staining based analysis; assay type: functional
SCC-9 = experiment: Anticancer activity against human SCC-9 cells assessed as cell growth inhibition measured after 72 hrs by DAPI staining based analysis; assay type: functional
SR = experiment: Anticancer activity against human SR cells assessed as cell growth inhibition measured after 72 hrs by DAPI staining based analysis; assay type: functional
SW1417 = experiment: Anticancer activity against human SW1417 cells assessed as cell growth inhibition measured after 72 hrs by DAPI staining based analysis; assay type: functional
639-V = experiment: Anticancer activity against human 639-V cells assessed as cell doubling measured for 72 hrs by DAPI staining based analysis; assay type: functional
A673 = experiment: Anticancer activity against human A673 cells assessed as cell doubling measured for 72 hrs by DAPI staining based analysis; assay type: functional
Capan-2 = experiment: Anticancer activity against human Capan-2 cells assessed as cell doubling measured for 72 hrs by DAPI staining based analysis; assay type: functional
COLO 320DM = experiment: Anticancer activity against human COLO 320DM cells assessed as cell doubling measured for 72 hrs by DAPI staining based analysis; assay type: functional
Detroit 562 = experiment: Anticancer activity against human Detroit 562 cells assessed as cell doubling measured for 72 hrs by DAPI staining based analysis; assay type: functional
HCC70 = experiment: Anticancer activity against human HCC70 cells assessed as cell doubling measured for 72 hrs by DAPI staining based analysis; assay type: functional
HPAF-II = experiment: Anticancer activity against human HPAF-II cells assessed as cell doubling measured for 72 hrs by DAPI staining based analysis; assay type: functional
HT-1080 = experiment: Anticancer activity against human HT-1080 cells assessed as cell doubling measured for 72 hrs by DAPI staining based analysis; assay type: functional
HuT78 = experiment: Anticancer activity against human HuT78 cells assessed as cell doubling measured for 72 hrs by DAPI staining based analysis; assay type: functional
NCI-H1299 [4] = experiment: Anticancer activity against human NCI-H1299 cells assessed as cell doubling measured for 72 hrs by DAPI staining based analysis; assay type: functional
NCI-H157 = experiment: Anticancer activity against human NCI-H157 cells assessed as cell doubling measured for 72 hrs by DAPI staining based analysis; assay type: functional
SCC-15 = experiment: Anticancer activity against human SCC-15 cells assessed as cell doubling measured for 72 hrs by DAPI staining based analysis; assay type: functional
SJRH30 = experiment: Anticancer activity against human SJRH30 cells assessed as cell doubling measured for 72 hrs by DAPI staining based analysis; assay type: functional
SK-NEP-1 = experiment: Anticancer activity against human SK-NEP-1 cells assessed as cell doubling measured for 72 hrs by DAPI staining based analysis; assay type: functional
SNB-19 = experiment: Anticancer activity against human SNB-19 cells assessed as cell doubling measured for 72 hrs by DAPI staining based analysis; assay type: functional
SNB-75 = experiment: Anticancer activity against human SNB-75 cells assessed as cell doubling measured for 72 hrs by DAPI staining based analysis; assay type: functional
SW780 = experiment: Anticancer activity against human SW780 cells assessed as cell doubling measured for 72 hrs by DAPI staining based analysis; assay type: functional
TK-10 = experiment: Anticancer activity against human TK-10 cells assessed as cell doubling measured for 72 hrs by DAPI staining based analysis; assay type: functional
SK-OV-3 = experiment: Antitumor activity against human SK-OV-3 cells in xenograft model assessed as difference between median time to endpoint time of treated versus control group at 125 mg/kg; assay type: functional
NCI-H1299 [5] = experiment: Antitumor activity against human NCI-H1299 cells in xenograft model assessed as tumor growth delay at 125 mg/kg relative to control; assay type: functional

Sequence of Centromere-associated protein E (Homo sapiens, UniProt Q02224, I182L) (Q02224 whole entry I182L): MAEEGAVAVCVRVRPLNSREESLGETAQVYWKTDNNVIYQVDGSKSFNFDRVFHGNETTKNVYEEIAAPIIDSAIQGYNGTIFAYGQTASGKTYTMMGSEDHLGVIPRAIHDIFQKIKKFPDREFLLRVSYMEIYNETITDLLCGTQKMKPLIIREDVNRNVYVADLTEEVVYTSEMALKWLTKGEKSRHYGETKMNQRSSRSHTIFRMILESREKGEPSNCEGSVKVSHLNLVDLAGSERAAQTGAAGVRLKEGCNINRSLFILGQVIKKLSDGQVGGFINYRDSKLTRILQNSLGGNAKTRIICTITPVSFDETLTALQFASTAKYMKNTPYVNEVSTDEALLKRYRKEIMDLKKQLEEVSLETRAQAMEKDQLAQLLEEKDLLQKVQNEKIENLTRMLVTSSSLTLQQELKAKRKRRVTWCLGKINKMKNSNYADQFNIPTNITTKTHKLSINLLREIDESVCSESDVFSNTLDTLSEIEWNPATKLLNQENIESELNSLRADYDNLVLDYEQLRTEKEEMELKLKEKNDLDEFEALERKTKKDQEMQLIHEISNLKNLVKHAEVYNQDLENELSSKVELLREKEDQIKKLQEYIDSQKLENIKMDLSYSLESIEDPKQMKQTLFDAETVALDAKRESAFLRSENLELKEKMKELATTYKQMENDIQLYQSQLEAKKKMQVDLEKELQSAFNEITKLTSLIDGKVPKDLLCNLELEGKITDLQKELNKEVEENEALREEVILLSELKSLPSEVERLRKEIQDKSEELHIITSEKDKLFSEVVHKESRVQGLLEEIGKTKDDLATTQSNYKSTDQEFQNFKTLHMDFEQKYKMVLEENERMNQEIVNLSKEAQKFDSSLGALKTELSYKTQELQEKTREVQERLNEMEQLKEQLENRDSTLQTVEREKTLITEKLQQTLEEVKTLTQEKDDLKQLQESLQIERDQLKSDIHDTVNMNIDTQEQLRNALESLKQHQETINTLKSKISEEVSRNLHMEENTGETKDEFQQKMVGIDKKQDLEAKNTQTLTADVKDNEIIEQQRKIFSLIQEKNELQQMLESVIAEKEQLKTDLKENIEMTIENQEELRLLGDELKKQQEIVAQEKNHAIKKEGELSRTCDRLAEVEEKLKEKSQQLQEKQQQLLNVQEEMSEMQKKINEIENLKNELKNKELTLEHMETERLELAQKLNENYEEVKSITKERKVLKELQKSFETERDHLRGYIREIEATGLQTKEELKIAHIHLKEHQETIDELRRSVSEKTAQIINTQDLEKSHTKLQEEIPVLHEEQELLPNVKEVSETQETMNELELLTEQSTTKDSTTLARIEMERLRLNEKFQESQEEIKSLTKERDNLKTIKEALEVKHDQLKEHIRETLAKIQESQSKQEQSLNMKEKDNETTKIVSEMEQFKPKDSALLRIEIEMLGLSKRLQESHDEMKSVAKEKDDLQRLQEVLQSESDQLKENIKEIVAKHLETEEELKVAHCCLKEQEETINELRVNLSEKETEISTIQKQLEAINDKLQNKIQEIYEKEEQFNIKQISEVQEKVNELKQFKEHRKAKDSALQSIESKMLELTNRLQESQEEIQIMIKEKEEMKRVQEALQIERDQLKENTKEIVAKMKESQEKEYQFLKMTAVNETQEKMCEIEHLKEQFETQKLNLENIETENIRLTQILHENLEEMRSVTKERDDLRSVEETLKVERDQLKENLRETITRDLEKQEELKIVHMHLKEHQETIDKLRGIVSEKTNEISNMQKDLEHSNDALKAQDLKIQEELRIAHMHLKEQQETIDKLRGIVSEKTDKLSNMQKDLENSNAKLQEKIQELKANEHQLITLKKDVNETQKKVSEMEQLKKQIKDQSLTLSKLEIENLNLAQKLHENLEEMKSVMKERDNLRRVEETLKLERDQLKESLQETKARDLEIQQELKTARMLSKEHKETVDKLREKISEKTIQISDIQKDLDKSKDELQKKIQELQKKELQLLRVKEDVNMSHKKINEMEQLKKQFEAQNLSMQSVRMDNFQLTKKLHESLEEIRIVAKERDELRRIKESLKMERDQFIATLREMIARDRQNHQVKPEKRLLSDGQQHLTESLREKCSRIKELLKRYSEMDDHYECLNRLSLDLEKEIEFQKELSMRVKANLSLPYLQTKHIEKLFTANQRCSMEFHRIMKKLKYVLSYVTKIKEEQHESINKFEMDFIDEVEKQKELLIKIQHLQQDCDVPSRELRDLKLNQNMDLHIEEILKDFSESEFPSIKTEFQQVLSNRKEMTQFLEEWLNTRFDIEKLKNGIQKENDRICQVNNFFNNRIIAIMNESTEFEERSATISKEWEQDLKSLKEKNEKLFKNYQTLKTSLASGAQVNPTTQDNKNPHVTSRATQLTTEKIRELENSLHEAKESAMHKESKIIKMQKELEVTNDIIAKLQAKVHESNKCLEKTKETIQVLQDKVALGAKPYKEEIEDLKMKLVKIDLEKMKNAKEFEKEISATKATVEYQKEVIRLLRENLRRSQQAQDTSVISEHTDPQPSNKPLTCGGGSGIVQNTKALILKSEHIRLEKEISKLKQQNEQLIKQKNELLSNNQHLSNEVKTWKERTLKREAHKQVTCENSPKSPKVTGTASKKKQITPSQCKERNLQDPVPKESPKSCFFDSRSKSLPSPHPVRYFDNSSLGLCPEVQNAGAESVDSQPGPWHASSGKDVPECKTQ
Sequence of Centromere-associated protein E (Homo sapiens, UniProt Q02224, I182L/K184T) (Q02224 whole entry I182L/K184T): as the sequence (Q02224 whole entry I182L) above, with K184T counted along it

CC(C)Oc1ccc(C(=O)N[C@H](CNC(=O)CN(C)C)Cc2ccc(-c3cn4cccc([C@H](C)O)c4n3)cc2)cc1Cl [GSK-923295A] showed a Ki [1] of 14 nM, a Ki [2] of 18 nM and a Ki [3] of 11 nM. It also gave a GI50 (CWR22R) of 29 nM, a GI50 (CAL-27) of 47 nM and a GI50 (CAL-62) of 30 nM. It also gave a GI50 (GCT) of 23 nM, a GI50 (HCC1954) of 18 nM and a GI50 (HeLa) of 20 nM. The GI50 (HT-1376) was 33 nM, the GI50 (LNCaP) was 76 nM and the GI50 (MV4-11) was 29 nM. For the same molecule, the GI50 (NCI-H2052) was 44 nM, the GI50 (NCI-H292) was 31 nM and the GI50 (NCI-H596) was 5.02 µM. The GI50 (NCI-H82) was 18 nM, the GI50 (RL) was 37 nM and the GI50 (SCC-9) was 24 nM. The GI50 (SR) was 29 nM, the GI50 (SW1417) was 29 nM and the Activity (639-V) was 3.86. For the same molecule, the Activity (A673) was 2, the Activity (Capan-2) was 1.89 and the Activity (COLO 320DM) was 3.85. For the same molecule, the Activity (Detroit 562) was 2.52, the Activity (HCC70) was 1.35 and the Activity (HPAF-II) was 2.42. It also gave an Activity (HT-1080) of 3.05, an Activity (HuT78) of 2.89 and an Activity (NCI-H1299 [4]) of 2.78. It also gave an Activity (NCI-H157) of 2.6, an Activity (SCC-15) of 2.38 and an Activity (SJRH30) of 2.12. The Activity (SK-NEP-1) was 1.74, the Activity (SNB-19) was 2.56 and the Activity (SNB-75) was 1.37. For the same molecule, the Activity (SW780) was 2.73, the Activity (TK-10) was 1.94 and the Time (SK-OV-3) was >95 days. For the same molecule, the Activity (NCI-H1299 [5]) was 76%.

— ChEMBL document CHEMBL5705890, “Antitumor activity of an allosteric inhibitor of centromere-associated protein-E” (Proc Natl Acad Sci U S A, 2010)
